Screening data deposited in PubChem by several laboratories.
ADAM17 inh: ADAM17 inhibitors, primary screen, biochemical, QFRET; Disintegrin and metalloproteinase domain-containing protein 17 (Homo sapiens), P78536; recombinant ADAM17, EDANS/DABCYL FRET peptide cleavage; inhibition, % at 6.95 µM; hit rate 0.83% among 370,000; AID 720648, 2013;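 active means inhibition above the mean of compounds lying between control limits plus 3 SD, set per campaign, cut at about 8.5% in these data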;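 further: 0% = DMSO-only wells as the low control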
MPTP block: mitochondrial permeability transition pore inhibitors, primary screen, biochemical, isolated mouse mitochondria, absorbance | Ca2+ swelling absorbance, 30 min | inhibition, % at 10 µM | hit rate 1.4% among 360,000 | AID 602449, 2012;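 active means inhibition of 50% or more, scaled per plate between neutral and stimulator controls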;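 further: 0% = DMSO wells given calcium and 100% = 1 mM EGTA wells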
Lipid droplet: inhibitors of hepatocyte lipid droplet formation, primary screen, imaging, high-throughput imaging, BODIPY stain. AML12 mouse hepatocytes, oleate lipid droplets. inhibition, % at 6.5 µM. hit rate 0.4% among 240,000. AID 1656, 2009;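 active means lipid droplet intensity inhibited by at least 50%, with more than 500 cells counted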
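Test system: AML12 hepatocytes (mouse); reagent: oleate loading, 100 µM; dosing: one dose, 6.5 µM compound; incubation: overnight exposure; signal: fluorescence imaging, 20x objective, two fields per well; read-out basis: % inhibition of corrected integrated BODIPY droplet signal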
ADAM10 inh: human ADAM10 inhibitors, primary screen, biochemical, QFRET, HTS | hit rate 0.62% among 370,000 | recombinant ADAM10, EDANS/DABCYL FRET peptide cleavage, 3 h | inhibition, % at 7 µM | Disintegrin and metalloproteinase domain-containing protein 10 (Homo sapiens), O14672;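 active means inhibition above a per-campaign cutoff equal to the mean of compounds falling between control-based bounds plus 3 SD, cut at about 20% in these data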;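 further: 0% = DMSO wells while the 100% control is not disclosed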
Target sequence (O14672 214-748 limits assumed): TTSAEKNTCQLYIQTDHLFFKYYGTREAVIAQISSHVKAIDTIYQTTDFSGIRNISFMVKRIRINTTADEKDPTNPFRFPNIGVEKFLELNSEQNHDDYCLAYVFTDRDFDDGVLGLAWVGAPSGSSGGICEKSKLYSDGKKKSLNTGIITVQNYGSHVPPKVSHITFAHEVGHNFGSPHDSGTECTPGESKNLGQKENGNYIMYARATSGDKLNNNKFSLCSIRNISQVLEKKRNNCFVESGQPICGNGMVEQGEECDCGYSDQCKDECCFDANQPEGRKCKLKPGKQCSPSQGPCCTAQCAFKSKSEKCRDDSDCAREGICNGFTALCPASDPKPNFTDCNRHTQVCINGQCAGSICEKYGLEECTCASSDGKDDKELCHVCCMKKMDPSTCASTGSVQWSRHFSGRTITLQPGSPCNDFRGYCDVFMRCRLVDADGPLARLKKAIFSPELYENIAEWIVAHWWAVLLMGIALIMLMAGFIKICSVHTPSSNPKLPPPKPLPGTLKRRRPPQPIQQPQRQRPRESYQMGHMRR
V-ATPase pH: regulators of yeast V-ATPase proton pumping, primary screen, pHLuorin cytosolic pH fluorescence; AID 504577, 2011; response, % at 10 µM; S. cerevisiae; hit rate 0.37% among 350,000; in the data active means response mostly above about 7.3%, no sharp cut-off; inactive means mostly below about 5.4%; further: actives read high
aDG glyco act: activators of alpha-DG glycosylation, primary screen, uHTS, Pro5-aDG cells, AlphaScreen. alpha-DG glycosylation AlphaScreen (IIH6); 0% Pro5, 100% B10-LARGE cell signal. activation, % at 10 µM. hit rate 0.22% among 360,000. AID 624168, 2012;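 active means activation of at least 8% versus controls, or a plate z-score of at least 8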;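 further: Pro5 are CHO cells carrying HIG-tagged alpha-DG that lacks glycosylation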
Rh123 counter: fluorescence retest of MPTP screen hits in isolated mitochondria, single concentration; shares compounds with MPTP block; membrane potential, Rhodamine 123 fluorescence; inhibition, % at 10 µM; hit rate 78% among 5,000; AID 624504, 2012; in the data active means inhibition above about 22%;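 further: 0% = DMSO vehicle and 100% = positive control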
MPTP swell DR: mitochondrial permeability transition pore inhibitors, dose response, biochemical, absorbance, uHTS hits; shares compounds with MPTP block; isolated mitochondria swelling; IC50, µM; hit rate 58% among 780; in the data active means IC50 below about 20 µM
MPTP counter DR: fluorescent counter-screen in isolated mitochondria, dose response, counter-screen for MPTP inhibitor project, biochemical, fluorescence, uHTS hits; shares compounds with MPTP block; isolated mitochondria counterscreen, fluorescence read-out; IC50, µM; hit rate 49% among 780; AID 651564, 2012; in the data active means IC50 below about 80 µM
* marks the source's active call; other numbers are inactive results; i = inactive; · = no result given. Hits are enriched below; roughly 3.1% of the tested compounds scored in any of these assays.

SMILES	ADAM17 inh	MPTP block	Lipid droplet	ADAM10 inh	V-ATPase pH	aDG glyco act	Rh123 counter	others
Cc1ccc(C)c(OCC(=O)Nc2nc3ccc([N+](=O)[O-])cc3s2)c1C	1.4	76.0*	·	6.3	0.7	-0.3	56.4*
Oc1ccc(Cl)cc1Cc1cc(Cl)ccc1O	7.5	86.4*	-28.9	25.6*	1.0	0.0	86.5*
O=C(Cc1nnc(NC(=O)Nc2ccc(Cl)cc2)s1)NCc1ccccc1	-1.7	-1.0	·	-2.7	2.0	-0.2	·
CC1CC(C)CN(Cc2nc(N)nc(Nc3ccc4ccccc4c3)n2)C1 (stereo unspecified)	1.4	62.6*	2.5	8.0	6.4	0.6	-11.4	MPTP swell DR=>100;MPTP counter DR=>80
CC(C)COC(=O)NCC12C=CC(O1)C1C(=O)N(c3ccc(Cl)cc3)C(=O)C12 (stereo unspecified)	-0.6	84.9*	-14.2	11.7	-2.3	0.6	8.7
O=C(CCCN1CCC(O)(c2cccc(C(F)(F)F)c2)CC1)c1ccc(F)cc1	-3.2	4.0	·	-6.0	-2.6	0.2	·
c1ccc2cc(CSCc3nc4ccccc4[nH]3)ccc2c1	1.3	88.2*	-29.4	-7.3	0.6	0.7	87.8*
Cc1cc(N2CCN(c3ccccc3)CC2)nc(NCc2ccccc2)n1	-5.0	64.7*	·	-9.2	-8.5	1.5	20.8*
N#CC1=C(N)NC(SCc2ccccc2)=C(C#N)C12CCCCC2	-1.1	68.2*	-5.7	4.8	-0.7	0.0	74.4*
Cc1ccc(C(C)C)c(OCCNC(=O)c2ccccc2O)c1	-2.9	88.0*	1.1	-9.1	1.6	0.3	83.2*
CN(Cc1ccccc1)Cc1c(O)ccc2ccccc12	-13.4	-0.3	2.0	-31.6	6.9	-0.1	·
Cc1csc(SCC(=O)Nc2nncs2)n1	-1.9	-1.3	-10.5	-1.5	-1.9	0.0	·
COC(=O)C[C@@H]1CC[C@H]2[C@H](COc3ccc(NC(=O)Nc4ccc(C#N)cc4)cc3C(=O)N2C)O1	-4.9	·	·	-8.0	·	·	·
Oc1c(Cl)cc(Cl)cc1CNc1ccc(Br)cn1	2.7	72.2*	-0.2	10.5	1.4	-0.3	83.2*
CCc1nnc(NS(=O)(=O)c2ccc(NC(=S)NC(=O)/C=C/c3ccc([N+](=O)[O-])cc3)cc2)s1	-3.1	-3.0	28.3	6.2	5.0	0.0	·
S=C(NCc1cccnc1)Nc1ccc(Oc2ccc(Cl)cc2)cc1	0.2	80.1*	-3.1	5.1	-4.5	0.3	66.1*
COC(=O)c1ccc(N2CCN(S(=O)(=O)c3ccc(Br)cc3)CC2)c([N+](=O)[O-])c1	-1.6	3.5	7.2	3.0	-3.0	0.6	·
COc1ccccc1CNc1nc(NCCOc2ccccc2)c2sccc2n1	4.2	59.6*	·	6.0	·	3.2	90.7*
COc1ccc(S[C@]2(C(=O)N(C)C)CC(=O)N(C(=O)C3CC3)[C@@H]2c2ccc(OC)cc2)cc1	-0.6	·	·	-1.2	·	·	·
CN1CCN(C2=Cc3ccccc3Sc3cc(F)c(F)cc32)CC1	3.5	92.7*	-1.6	7.2	1.1	1.5	-12.2
CC(C)(C)c1ccc(S(=O)(=O)N2CCCC(C(=O)NCCN3CCC(Cc4ccccc4)CC3)C2)cc1 (stereo unspecified)	3.9	·	·	1.1	·	·	·
COc1ccc(N(C(=O)CNC(=O)c2ccco2)C(C(=O)NC2CCCC2)c2ccco2)cc1 (stereo unspecified)	-1.0	-2.1	2.6	-6.3	5.5	0.0	·
O=C(CSc1nnc(-c2cccs2)o1)Nc1cc(Cl)cc(Cl)c1	0.6	·	·	3.7	·	·	·
C/C(=N\NC(=O)c1cc(Cl)ccc1O)c1ccc(Br)s1	1.8	94.2*	-9.2	-3.3	-2.9	0.1	19.5	MPTP swell DR=4.7*;MPTP counter DR=<2.5*
COc1ccc(-c2nn(-c3ccccc3)cc2/C=N/O)cc1OC	2.2	1.1	·	9.9	-7.1	0.2	·
SMILES	ADAM17 inh	MPTP block	Lipid droplet	ADAM10 inh	V-ATPase pH	aDG glyco act	Rh123 counter	others
COc1ccccc1NC(=O)COC(=O)c1ccc([N+](=O)[O-])s1	-5.5	-1.2	20.0	-0.8	2.1	1.7	·
COc1ccc2sc(N(CCCN(C)C)C(=O)c3ccc(S(=O)(=O)N(C)Cc4ccccc4)cc3)nc2c1	-3.8	78.1*	·	1.0	-4.8	0.4	-11.4	MPTP swell DR=8.11*
Cc1nn(-c2ccccc2)c2sc(C(=O)N3CCC4(CC3)OCCO4)cc12	-3.3	·	·	-17.6	·	·	·
O=C(NCc1ccc(Cl)cc1)C1=Cc2cc(Cl)ccc2OC1	4.0	78.1*	9.7	12.7	-0.8	0.2	89.3*
CN[C@H]1C[C@H]2c3[nH]c4cccc(-c5cccc(C)c5)c4c3CCN2C(=O)[C@H]1[C@H](C)O	-59.0	·	·	-179.1	·	·	·
CCOC(=O)N1CCN(c2ncnc3c2[nH]c2ccc(OC)cc23)CC1	-154.4	0.4	·	i	-2.4	0.8	·
O=C(CCc1ccccc1)N[C@H]1[C@H](OC(=O)c2ccc3ccccc3n2)CCC[C@@]12C(=O)N(Cc1ccccc1)c1ccccc12	4.9	·	·	10.7	·	·	·
Cc1cccc(NC(=O)N2CCC(N(C)CCC(C)C)CC2)c1	-1.5	·	·	-12.7	·	·	·
O=C(Nc1ccc(Br)c(C(F)(F)F)c1)c1ccc(C(F)(F)F)cc1	5.9	82.8*	-3.2	14.8	0.1	0.1	86.5*
Cc1ccc(NC(=O)CSC(N)=O)cc1Cl	-0.9	-1.8	·	1.1	-0.5	0.1	·
CCN1/C(=C/c2ccc3ccccc3[n+]2CC)C=Cc2ccccc21	0.3	160.4*	-151.8	-10.9	6.8	0.7	68.4*
C1CCC(C(CC2CCCCN2)C2CCCCC2)CC1 (stereo unspecified)	-3.2	81.5*	1.3	-2.0	-4.1	0.8	-10.1
COC(=O)c1ccc(NC(=S)NC2CCCCC2C)cc1 (stereo unspecified)	3.4	97.8*	5.8	5.7	3.4	0.3	94.4*
O=[N+]([O-])c1ccc(NS(=O)(=O)c2ccc(Cl)c(Cl)c2)cc1	2.0	85.8*	·	2.4	·	1.3	102.4*
CCC(C)(C)c1ccc(OCC(=O)Nc2ccncc2)cc1	4.3	104.7*	-3.7	5.1	2.0	-0.1	81.1*
N#C/C(=C\c1cccc(Oc2ccc(C(F)(F)F)cc2[N+](=O)[O-])c1)c1nc2ccccc2[nH]1	-3.8	155.2*	·	-12.2	-1.2	-0.1	105.0*
Clc1ccc(NC2(c3nnnn3C3CCCCC3)CCCCC2)cc1	-4.6	91.3*	·	-5.3	-0.8	0.4	91.4*
Cc1cc2c(s1)c1cnn(Cc3cc(F)c(F)cc3F)c(=O)c1n2C	-1.0	·	·	-2.6	·	·	·
